Measurements taken from ChEMBL document CHEMBL3351505, “Ultrasound-assisted synthesis of novel 1,2,3-triazoles coupled diaryl sulfone moieties by the CuAAC reaction, and biological evaluation of them as antioxidant and antimicrobial agents” (Eur J Med Chem, 2014).
In brackets after ≈: the same amount, converted by molar mass. Activity calls are given as the source filed them. No cut-off for these calls is given here.

How the values were obtained:
Staphylococcus aureus [1] = test: Antibacterial activity against Staphylococcus aureus ATCC 29213 using 100 uL of test compound after 24 hrs by agar well diffusion method; type: functional
Procedure, shortened: (§1)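 Agar well diffusion. Nutrient agar was spread with bacterial suspension at 1×10⁸ CFU/mL, and 10 mm wells were cut. Wells were loaded with compound solution made at 200 mg per 1 mL DMSO. Plates were incubated 24 h at 37 °C and inhibition zones were measured. DMSO served as the negative control.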

Bacillus subtilis [2] = test: Antibacterial activity against Bacillus subtilis ATCC 6633 using 100 uL of test compound after 24 hrs by agar well diffusion method; type: functional; procedure, shortened: as §1
Priestia megaterium [3] = test: Antibacterial activity against Bacillus megaterium ATCC 9885 using 100 uL of test compound after 24 hrs by agar well diffusion method; type: functional; procedure, shortened: as §1
Micrococcus luteus [4] = test: Antibacterial activity against Sarcina lutea using 100 uL of test compound after 24 hrs by agar well diffusion method; type: functional; procedure, shortened: as §1
Klebsiella pneumoniae [5] = test: Antibacterial activity against Klebsiella pneumoniae ATCC 13883 using 100 uL of test compound after 24 hrs by agar well diffusion method; type: functional; procedure, shortened: as §1
Pseudomonas aeruginosa [6] = test: Antibacterial activity against Pseudomonas aeruginosa ATCC 27953 using 100 uL of test compound after 24 hrs by agar well diffusion method; type: functional; procedure, shortened: as §1
Escherichia coli [7] = test: Antibacterial activity against Escherichia coli ATCC 25922 using 100 uL of test compound after 24 hrs by agar well diffusion method; type: functional; procedure, shortened: as §1
Candida albicans [8] = test: Antifungal activity against Candida albicans NRRL Y-477 using 100 uL of test compound after 48 hrs by agar well diffusion method; type: functional
Procedure, shortened: as §1, with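 “Sabouraud dextrose” for “Nutrient”, “yeast or fungal” for “bacterial”, “1×10⁶” for “1×10⁸”, “48” for “24”, “28” for “37”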

Saccharomyces cerevisiae [9] = test: Antifungal activity against Saccharomyces cerevisiae using 100 uL of test compound after 48 hrs by agar well diffusion method; type: functional
Procedure, shortened: as §1, with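 “Sabouraud dextrose” for “Nutrient”, “yeast or fungal” for “bacterial”, “1×10⁶” for “1×10⁸”, “48” for “24”, “28” for “37”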

Aspergillus niger [10] = test: Antifungal activity against Aspergillus niger using 100 uL of test compound after 48 hrs by agar well diffusion method; type: functional
Procedure, shortened: as §1, with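 “Sabouraud dextrose” for “Nutrient”, “yeast or fungal” for “bacterial”, “1×10⁶” for “1×10⁸”, “48” for “24”, “28” for “37”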

Staphylococcus aureus [11] = test: Antibacterial activity against Staphylococcus aureus ATCC 29213 after 24 hrs by two fold serial dilution method; type: functional
Bacillus subtilis [12] = test: Antibacterial activity against Bacillus subtilis ATCC 6633 after 24 hrs by two fold serial dilution method; type: functional
Priestia megaterium [13] = test: Antibacterial activity against Bacillus megaterium ATCC 9885 after 24 hrs by two fold serial dilution method; type: functional
Micrococcus luteus [14] = test: Antibacterial activity against Sarcina lutea after 24 hrs by two fold serial dilution method; type: functional
Klebsiella pneumoniae [15] = test: Antibacterial activity against Klebsiella pneumoniae ATCC 13883 after 24 hrs by two fold serial dilution method; type: functional; details: ATCC 13883, 24 h
Pseudomonas aeruginosa [16] = test: Antibacterial activity against Pseudomonas aeruginosa ATCC 27953 after 24 hrs by two fold serial dilution method; type: functional
Escherichia coli [17] = test: Antibacterial activity against Escherichia coli ATCC 25922 after 24 hrs by two fold serial dilution method; type: functional
Candida albicans [18] = test: Antifungal activity against Candida albicans NRRL Y-477 after 48 hrs by two fold serial dilution method; type: functional
Procedure, shortened: (§2)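 Two-fold serial broth dilution in a suitable broth, run only on compounds giving inhibition zones of at least 16 mm. Final concentrations were […]. Each 5 mL received 0.1 mL inoculum and was incubated 48 h at 28 °C. MIC was the lowest concentration without growth.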

Saccharomyces cerevisiae [19] = test: Antifungal activity against Saccharomyces cerevisiae after 48 hrs by two fold serial dilution method; type: functional; procedure, shortened: as §2
Aspergillus niger [20] = test: Antifungal activity against Aspergillus niger after 48 hrs by two fold serial dilution method; type: functional; procedure, shortened: as §2
[21] = Antioxidant activity assessed as DPPH free radical scavenging activity by spectrophotometric assay; type: physicochemical
Procedure, shortened: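 Sample solutions at several concentrations were added to 0.004% DPPH in methanol and incubated 60 min in the dark. Absorbance was read at 517 nm against a blank. Inhibition % = (A_blank − A_sample)/A_blank × 100, where the control contained all reagents except the test compound.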

| SMILES | diameter of the inhibition zone (DIZ) (Staphylococcus aureus [1]) | diameter of the inhibition zone (DIZ) (Bacillus subtilis [2]) | diameter of the inhibition zone (DIZ) (Priestia megaterium [3]) | diameter of the inhibition zone (DIZ) (Micrococcus luteus [4]) | diameter of the inhibition zone (DIZ) (Klebsiella pneumoniae [5]) | diameter of the inhibition zone (DIZ) (Pseudomonas aeruginosa [6]) | diameter of the inhibition zone (DIZ) (Escherichia coli [7]) | diameter of the inhibition zone (DIZ) (Candida albicans [8]) | diameter of the inhibition zone (DIZ) (Saccharomyces cerevisiae [9]) | diameter of the inhibition zone (DIZ) (Aspergillus niger [10]) | MIC (Staphylococcus aureus [11]) | MIC (Bacillus subtilis [12]) | MIC (Priestia megaterium [13]; ATCC 9885, 24 h) | MIC (Micrococcus luteus [14]) | MIC (Klebsiella pneumoniae [15]) | MIC (Pseudomonas aeruginosa [16]) | MIC (Candida albicans [18]) | MIC (Saccharomyces cerevisiae [19]) | MIC (Aspergillus niger [20]) | IC50 [21] | further results |
| --- | --- | --- | --- | --- | --- | --- | --- | --- | --- | --- | --- | --- | --- | --- | --- | --- | --- | --- | --- | --- | --- |
| CC(O)(Cc1cn(CC(=O)c2ccc(S(=O)(=O)c3ccccc3)cc2)nn1)c1ccc(S(=O)(=O)c2ccccc2)cc1 (centres undefined) | inactive | inactive | 17 mm | 14 mm | 18 mm | 15 mm | 19 mm | 15 mm | 17 mm | 32 mm | inactive | inactive | 200 µg/mL (≈ 332 µM) | inactive | 200 µg/mL (≈ 332 µM) | inactive | inactive | 200 µg/mL (≈ 332 µM) | 50 µg/mL (≈ 83.1 µM) | 20 µg/mL (≈ 33.2 µM) | MIC (Escherichia coli [17]; ATCC 25922, 24 h): 200 µg/mL (≈ 332 µM) |
| O=C(Cn1cc(CC(O)c2ccc(S(=O)(=O)c3ccccc3)cc2)nn1)c1ccc(S(=O)(=O)c2ccccc2)cc1 (centres undefined) | 17 mm | 20 mm | 15 mm | 22 mm | 19 mm | 17 mm | 17 mm | 15 mm | 16 mm | 28 mm |  |  |  | 100 µg/mL (≈ 170 µM) | 200 µg/mL (≈ 340 µM) | 200 µg/mL (≈ 340 µM) | inactive | 200 µg/mL (≈ 340 µM) | 50 µg/mL (≈ 85.1 µM) | 74 µg/mL (≈ 126 µM) | MIC (Staphylococcus aureus [11]; ATCC 29213, 24 h): 200 µg/mL (≈ 340 µM); MIC (Bacillus subtilis [12]; ATCC 6633, 24 h): 200 µg/mL (≈ 340 µM); MIC (Priestia megaterium [13]): inactive; MIC (Escherichia coli [17]): inactive |
| O=C(Cn1cc(COC(Cc2cn(CC(=O)c3ccc(F)cc3)nn2)c2ccc(S(=O)(=O)c3ccccc3)cc2)nn1)c1ccc(F)cc1 (centres undefined) | 26 mm | 19 mm | 17 mm | 20 mm | 16 mm | 15 mm | 14 mm | 22 mm | 19 mm | 32 mm |  |  | 200 µg/mL (≈ 293 µM) | 200 µg/mL (≈ 293 µM) | 200 µg/mL (≈ 293 µM) | inactive |  | 200 µg/mL (≈ 293 µM) | 50 µg/mL (≈ 73.2 µM) | 275 µg/mL (≈ 403 µM) | MIC (Staphylococcus aureus [11]; ATCC 29213, 24 h): 100 µg/mL (≈ 146 µM); MIC (Bacillus subtilis [12]; ATCC 6633, 24 h): 200 µg/mL (≈ 293 µM); MIC (Escherichia coli [17]): inactive; MIC (Candida albicans [18]; NRRL Y-477, 48 h): 200 µg/mL (≈ 293 µM) |
| CC(Cc1cn(CC(=O)c2ccccc2)nn1)(OCc1cn(CC(=O)c2ccccc2)nn1)c1ccc(S(=O)(=O)c2ccccc2)cc1 (centres undefined) | inactive | 16 mm | 17 mm | 17 mm | 23 mm | 19 mm | 21 mm | 15 mm | 16 mm | 28 mm | inactive | inactive | 200 µg/mL (≈ 303 µM) | 200 µg/mL (≈ 303 µM) | 200 µg/mL (≈ 303 µM) | 200 µg/mL (≈ 303 µM) | inactive | 200 µg/mL (≈ 303 µM) | 50 µg/mL (≈ 75.7 µM) | 125 µg/mL (≈ 189 µM) | MIC (Escherichia coli [17]; ATCC 25922, 24 h): 200 µg/mL (≈ 303 µM) |
